As usually defined, the MIC is the lowest concentration found to suppress growth. Lower therefore signals inhibition by little substance.

Assay type in all cases: functional
The subject of test [1] is Mycoplasmoides gallisepticum. Nature of the test: The anti-mycoplasmal activity was determined against Mycoplasma gallisepticum K514 without the addition of copper. An outline of the steps:
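No copper was added; the medium's copper was below 3 μM. The medium was modified Adler at pH 8.0, with horse serum, benzylpenicillin and phenol red. Compounds were in DMSO (final 1.25%) and tested in serial 2-fold duplicate dilutions up to 100 μM. Each tube held 3 mL of medium plus 1 mL of fresh culture (A660 0.22) and was incubated at 37 °C for 24 h. MIC was the lowest concentration preventing phenol red color change.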

The subject of test [2] is Mycoplasmoides gallisepticum. The test can be described thus: The anti-mycoplasmal activity was determined against Mycoplasma gallisepticum K514 with the addition of copper (40 uM CuSO4). The method in brief: (§1)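 Broth-dilution MIC in modified Adler medium at pH 8.0, with heat-inactivated horse serum, benzylpenicillin and phenol red. CuSO4 was added to a final 40 μM. Compounds were in DMSO (final 1.25%) and tested in serial 2-fold dilutions, in duplicate, up to 100 μM. Each tube (3 mL) received 1 mL of fresh culture (A660 0.22, pH 6.8) and was incubated at 37 °C for 24 h. MIC was the lowest concentration without indicator color change.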

Test [3] deals with Mycoplasmoides gallisepticum. The test can be described thus: The anti-mycoplasmal activity against Mycoplasma gallisepticum K514 with the addition of copper at 40 uM CuSO4. The method in brief:
as §1

In brackets after ≈: the same amount, converted by molar mass.

As to `N=C(Nc1nc(-c2ccccn2)cc2ccccc12)c1ncccn1`, the MIC in test [1] turned out to be 0.195 µM (≈ 0.0636 µg/mL); in test [2] it was 0.0325 µM (≈ 0.0106 µg/mL).

Consider `CC[C@H]1OC(=O)C[C@@H](O)[C@H](C)[C@@H](O[C@@H]2O[C@H](C)[C@@H](O[C@H]3C[C@@](C)(O)[C@@H](O)[C@H](C)O3)[C@H](N(C)C)[C@H]2O)[C@@H](CC=O)C[C@@H](C)C(=O)/C=C/C(C)=C/[C@@H]1CO[C@@H]1O[C@H](C)[C@@H](O)[C@@H](OC)[C@H]1OC` [TYLOSIN], for which the MIC in test [1] and in test [2] was 0.1 µM (≈ 0.0916 µg/mL) each time. As for CUPRIC SULFATE, the MIC in test [1] was 700 µM. For the molecule `COc1cccc(C(=N)Nc2nc(-c3ccccn3)cc3ccccc23)c1`, the MIC in test [1] was found to be 1.56 µM (≈ 0.553 µg/mL); in test [2], 0.078 µM (≈ 0.0276 µg/mL). For the molecule `N=C(Nc1nc(-c2ccccn2)cc2ccccc12)c1cnccn1`, the MIC is 0.195 µM (≈ 0.0636 µg/mL) in test [1] and 0.039 µM (≈ 0.0127 µg/mL) in test [2]. Consider `COc1ccc(C(=N)Nc2nc(-c3ccccn3)cc3ccccc23)cc1`, for which the MIC in test [1] is 0.78 µM (≈ 0.276 µg/mL); in test [2], 0.104 µM (≈ 0.0369 µg/mL). As to `Cc1cccc(C(=N)Nc2nc(-c3ccccn3)cc3ccccc23)c1`, the MIC came to 0.78 µM (≈ 0.264 µg/mL) in test [1] and 0.0488 µM (≈ 0.0165 µg/mL) in test [2]. For `Cc1cccc2c(NC(=N)c3ccccn3)nc(-c3ccccc3)cc12`, in that order: more than 100 µM and more than 100 µM.

As to `N=C(Nc1ccccn1)c1ccccn1`, the MIC is more than 500 µM in test [1] and 250 µM (≈ 49.6 µg/mL) in test [3]. For the molecule `N=C(Nc1nc(-c2ccccn2)cc2ccccc12)c1ccc(Cl)c(Cl)c1`, the results for the MIC in test [1] and in test [2] were more than 10 µM and 0.78 µM (≈ 0.307 µg/mL), respectively.

For `Cc1ccc(C(=N)Nc2nc(-c3ccccn3)cc3ccccc23)cc1`, the MIC in test [1] is 0.78 µM (≈ 0.264 µg/mL); in test [2], 0.0683 µM (≈ 0.0231 µg/mL). Take `Cc1cc(C)nc(C(=N)Nc2nc(-c3ccccn3)cc3ccccc23)n1`: the MIC in test [1] was determined as 0.195 µM (≈ 0.0691 µg/mL); in test [3] it was 0.0455 µM (≈ 0.0161 µg/mL). Consider `Cc1cccc(C(=N)Nc2nc(-c3ccccn3)cc3ccccc23)n1`, for which the results for the MIC in test [1] and in test [2] were 0.39 µM (≈ 0.132 µg/mL) and 0.065 µM (≈ 0.0221 µg/mL), respectively.

In the case of `Cc1cc(C(=N)Nc2nc(-c3ccccn3)cc3ccccc23)ccn1`, the results for the MIC in test [1] and in test [2] were 0.39 µM (≈ 0.132 µg/mL) and 0.065 µM (≈ 0.0221 µg/mL), respectively. For `N=C(Nc1nc(-c2ccccn2)cc2ccccc12)c1cccc(Cl)c1`, in that order: 6.25 µM (≈ 2.24 µg/mL) and 0.195 µM (≈ 0.07 µg/mL). For `N=C(Nc1nc(-c2ccccn2)cc2ccccc12)c1ccccc1`, in that order: 0.195 µM (≈ 0.0633 µg/mL) and 0.0634 µM (≈ 0.0206 µg/mL). For `N=C(Nc1nc(-c2ccccn2)cc2ccccc12)c1ccc(Cl)cc1`, in that order: 6.25 µM (≈ 2.24 µg/mL) and 0.195 µM (≈ 0.07 µg/mL). Take `Nc1nc(-c2ccccn2)cc2ccccc12`: the minimal inhibitory concentration (MIC) in test [1] came out at 452 µM (≈ 100 µg/mL); in test [3], 0.45 µM (≈ 0.0996 µg/mL). Regarding `N=C(Nc1nc(-c2ccccn2)cc2ccccc12)c1ccncc1`, the MIC in test [1] came to 0.39 µM (≈ 0.127 µg/mL); in test [2], 0.039 µM (≈ 0.0127 µg/mL). For `N=C(Nc1nc(-c2ccccn2)cc2ccccc12)c1ccccn1`, in that order: 0.39 µM (≈ 0.127 µg/mL) and 0.0325 µM (≈ 0.0106 µg/mL).
